Bioassay records: PubChem, several laboratories
CR mimetic SO: lowers age-related superoxide in aged yeast cells. AID 2690. superoxide response (% of plate mean), % at 10 µM. S. cerevisiae aged cells, superoxide DHE fluorescence; active compounds read low. 330,000 tested, 0.18% active;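 active = superoxide response under a set limit, about three screen SD below normal, cut at about 65% in these data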;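 also: yeast aged for seven days with compound at 30 °C before DHE staining; 100% = average MFI of all compound-treated wells on the plate with controls excluded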
Mot1-301 SUMO: blocks SUMOylation pathway, rescuing yeast Mot1-301 growth; 320,000 tested, 1% active; S. cerevisiae Mot1-301 growth rescue, ATP luminescence, 38.5C; percent above DMSO median, 100 means doubled; growth rescue, % at 18.8 µM;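 active = every valid replicate shows activation above 250% relative to neutral control wells; inactive = the rest, any valid replicate at or below 250%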;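 also: OY570 slx delta 5 strain wells were the positive control but not used for scaling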
Cneo AK release: causes C. neoformans cell lysis; adenylate kinase release luminescence, 4 h; normalised: neutral wells 0, clomiphene wells 100; lysis activity, % at 15 µM; 360,000 tested, 0.2% active;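 active = mean lysis activity across replicates of at least 80%, whatever share of replicates individually reach that level; inactive = mean lysis activity below 80%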
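Material: C. neoformans cells | Amount: Yeast cell density of 5 × 10^6 cells/mL | Medium: Fresh YPD growth medium | Dosing: Single dose | Times: Static 4 h at 37 °C with compound, 1 h detection | Detection: AK luminescence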
Ecoli rRNA inh: selective bacterial rRNA inhibition in E. coli | GFP signal change (wild-type ribosome), % (test concentration not listed) | 350,000 tested, 1.6% active | E. coli WT GFP vs humanized-ribosome RFP mutants, fluorescence, 24 h; active compounds read low; DMSO median 0, no signal -100 | AID 720706;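 active = significant combined selectivity score with lowered wild-type GFP, culture density cut under 30%, mutant RFP and density less affected; inactive = any of these conditions unmet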
PglD inh: PglD (C. jejuni) enzyme inhibition | 360,000 tested, 0.098% active | purified PglD enzyme, DTNB colorimetric CoA detection | inhibition, % at 12.5 µM; in the data active = inhibition above about 16%, passing the limit was not always enough
* hit, by the source's call. A selection: hits, their analogues and other compounds. The true share with any hit is near 2.2%.

Screening S=c1nc(-c2ccccc2Cl)n(Cc2cccnc2)c2c1CCCC2 returned CR mimetic SO 103, Mot1-301 SUMO 8 and Ecoli rRNA inh -26*.
For COCC(=O)N(C)C[C@@H]1Oc2ncc(C#CCC3CCCC3)cc2C(=O)N([C@@H](C)CO)C[C@H]1C the results were Cneo AK release 103*, Ecoli rRNA inh 3 and PglD inh 3.
Cc1ccc(-c2nc(-c3ccccn3)sc2CC(=O)O)cc1 was read as CR mimetic SO 102, Mot1-301 SUMO 328* and Ecoli rRNA inh 3.
`CCC(=O)Nc1ccc2c(c1)C(=O)N(C)[C@@H]1CC[C@H](CC(=O)NCCc3ccccc3)O[C@@H]1CO2` gave Cneo AK release 5, Ecoli rRNA inh -1 and PglD inh 1.
`CO[C@H]1CN(C)C(=O)c2cc(NC(=O)Nc3ccc(Cl)c(Cl)c3)ccc2OC[C@H](C)NC[C@H]1C` gave Cneo AK release -2, Ecoli rRNA inh -22 and PglD inh -7.
`Cc1ccc(-c2nc3ccc(NS(=O)(=O)c4ccccc4)cc3[nH]2)o1` gave CR mimetic SO 95, Mot1-301 SUMO 6, Cneo AK release -2, Ecoli rRNA inh -32* and PglD inh 2.
For CSc1cccc(CN2CCCC(CO)(Cc3cccc(Cl)c3)C2)c1 (stereo not given) the results were CR mimetic SO 112, Mot1-301 SUMO -7, Cneo AK release 1, Ecoli rRNA inh -17 and PglD inh -6.
`COc1cccc(C#Cc2cnc3c(c2)C(=O)N([C@H](C)CO)C[C@H](C)[C@@H](CN(C)C(=O)C2CCOCC2)O3)c1` gave Cneo AK release -5, Ecoli rRNA inh -1 and PglD inh 1.
Cc1ccccc1NC(=S)NC(=O)CCc1ccccc1 was read as CR mimetic SO 88, Mot1-301 SUMO -6, Cneo AK release 103* and PglD inh -3.
`CC(C)NC(=O)N(C)C[C@H]1Oc2cc(C#CCN(C)C)ccc2S(=O)(=O)N([C@@H](C)CO)C[C@H]1C` gave Cneo AK release -6, Ecoli rRNA inh 9 and PglD inh 6.
For CN1/C(=C/C=C/c2n(C)c3cc([N+](=O)[O-])c([N+](=O)[O-])cc3[n+]2C)C(C)(C)c2ccccc21 the results were Cneo AK release -2, Ecoli rRNA inh -59* and PglD inh -6.
For COc1cccc(C(=O)NNC(=O)CCc2ccccc2)c1 the results were CR mimetic SO 100, Mot1-301 SUMO 6, Cneo AK release 0, Ecoli rRNA inh -21* and PglD inh 7.
`O=C1O[C@@H](c2ccccc2)[C@@H](c2ccccc2)N2[C@@H](c3ccc(O)cc3)[C@]3(C(=O)Nc4ccc(C#CC5(O)CCCCCC5)cc43)[C@@H](C(=O)N3CCCCCCC3)[C@H]12` gave Cneo AK release -5 and PglD inh -1.
Cc1ccc(COc2ccc(/C=N/O)cc2)cc1 was read as CR mimetic SO 105, Mot1-301 SUMO 1 and Ecoli rRNA inh -16*.
CNC(=O)C[C@H]1CC[C@H]2[C@@H](COc3ccc(NC(=O)Nc4ccccc4)cc3C(=O)N2C)O1 was read as Cneo AK release 110*, Ecoli rRNA inh 1 and PglD inh 1.
COc1cccc(S(=O)(=O)N2CCCCN3[C@H](CO)[C@@H](c4ccc(C#CCC(C)C)cc4)[C@@H]3C2)c1 was read as Cneo AK release 78, Ecoli rRNA inh -4 and PglD inh 1.
For Cc1nn(Cc2ccc(C(=O)Nc3ccccc3F)cc2)c(C)c1Cl the results were CR mimetic SO 89, Mot1-301 SUMO -20, Cneo AK release 0, Ecoli rRNA inh -24* and PglD inh 3.
Screening O=C(NNc1nc2c(F)cccc2s1)c1cc(=O)c2ccccc2o1 returned CR mimetic SO 99, Mot1-301 SUMO -2, Cneo AK release -1, Ecoli rRNA inh -51* and PglD inh -5.
`CCc1cccc(NC(=O)CN(c2ccc(C)cc2)S(=O)(=O)c2c(C)noc2C)c1` gave CR mimetic SO 118, Mot1-301 SUMO 101, Cneo AK release -9, Ecoli rRNA inh -31* and PglD inh 3.
`C[C@H]1CN([C@@H](C)CO)C(=O)c2cc(C3=CCCC3)cnc2O[C@H]1CN(C)C` gave Cneo AK release 2, Ecoli rRNA inh 1 and PglD inh -1.
For CO[C@@H]1CN(C)C(=O)c2ccc(NS(C)(=O)=O)cc2OC[C@H](C)N(C(=O)C2CCCCC2)C[C@@H]1C the results were Cneo AK release -4, Ecoli rRNA inh -1 and PglD inh -1.
CCCOC(=O)c1cccc(NC(=O)COc2ccc([N+](=O)[O-])cc2)c1 was read as CR mimetic SO 74, Mot1-301 SUMO -4 and Ecoli rRNA inh -21*.
O=C(COc1ccc(Cl)cc1Cl)N/N=C/c1ccc[nH]1 was read as CR mimetic SO 113, Mot1-301 SUMO -11, Cneo AK release 1, Ecoli rRNA inh -22* and PglD inh -3.
COc1ccc(CNC(=O)C[C@H]2C=C[C@H](NC(=O)c3ccc4c(c3)OCO4)[C@@H](CO)O2)cc1 was read as Cneo AK release -5, Ecoli rRNA inh 2 and PglD inh -3.
For NNC(=O)c1nn(-c2ccc(Cl)cc2)cc1O the results were CR mimetic SO 93, Mot1-301 SUMO -24, Cneo AK release 18, Ecoli rRNA inh -19* and PglD inh 8.
`Cc1ccc(NS(=O)(=O)c2cccc3nsnc23)cc1C` gave CR mimetic SO 103, Mot1-301 SUMO 8, Cneo AK release 0, Ecoli rRNA inh -14 and PglD inh -2.
Cc1cc(=O)c2ccccc2n1Cc1ccccc1 was read as CR mimetic SO 98, Mot1-301 SUMO 31 and Ecoli rRNA inh -22*.
For CCNC(=O)C[C@H]1CC[C@@H]2[C@H](COc3ccc(NC(=O)c4cccs4)cc3C(=O)N2C)O1 the results were Cneo AK release 0, Ecoli rRNA inh 0 and PglD inh -1.
For O=C(Nc1ccc(Br)cc1)C1CC(c2c(F)cccc2Cl)=NO1 (stereo not given) the results were CR mimetic SO 109, Mot1-301 SUMO 20, Cneo AK release -1, Ecoli rRNA inh -3 and PglD inh 1.
Screening Cc1ccc(C(=O)NC(C#N)=C(Cl)Cl)cc1 returned Ecoli rRNA inh -27*.
O=C(CN1CCOCC1)NCC[C@@H]1CC[C@H](NC(=O)c2ccccc2F)[C@@H](CO)O1 was read as Cneo AK release 13, Ecoli rRNA inh 3 and PglD inh 0.
`O=C(Nc1cc(F)ccc1F)N[C@H]1CC[C@H](CCNC(=O)c2cnccn2)O[C@@H]1CO` gave Cneo AK release 20, Ecoli rRNA inh 0 and PglD inh 1.
For CCCNC(=O)c1cc(C2CCCN(S(=O)(=O)c3cccc4cccnc34)C2)on1 (stereo not given) the results were Cneo AK release -1, Ecoli rRNA inh -15* and PglD inh 1.
